Calls of active or inactive are those of the source. No cut-off for these calls is given here.

Here are results for 1 compound from ChEMBL document CHEMBL3098105, “7,7'-Diazaindirubin--a small molecule inhibitor of casein kinase 2 in vitro and in cells” (Bioorg Med Chem, 2014).

Test [1] deals with Serine/threonine-protein kinase pim-1 (Homo sapiens) (UniProt P11309). In words: Inhibition of human Pim-1 assessed as residual activity at 1 uM relative to control.
Test [2] deals with T1, Serine/threonine-protein kinase Chk1 (Homo sapiens) (UniProt O14757).
T1 sequence (whole entry): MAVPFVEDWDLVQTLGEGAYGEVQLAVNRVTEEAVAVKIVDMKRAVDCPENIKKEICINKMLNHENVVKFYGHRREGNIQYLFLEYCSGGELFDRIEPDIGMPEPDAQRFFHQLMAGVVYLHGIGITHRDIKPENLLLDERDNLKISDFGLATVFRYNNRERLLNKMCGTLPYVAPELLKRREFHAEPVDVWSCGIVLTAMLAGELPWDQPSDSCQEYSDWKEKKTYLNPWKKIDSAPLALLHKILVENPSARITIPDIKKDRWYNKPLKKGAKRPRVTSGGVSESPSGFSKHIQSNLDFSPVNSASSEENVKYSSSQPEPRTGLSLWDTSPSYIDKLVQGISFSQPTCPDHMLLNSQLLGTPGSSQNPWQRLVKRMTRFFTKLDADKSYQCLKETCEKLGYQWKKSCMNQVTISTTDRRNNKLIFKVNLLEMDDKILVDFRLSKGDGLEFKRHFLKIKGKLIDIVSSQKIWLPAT
As to the kind of experiment: Inhibition of CHK1 (unknown origin) assessed as residual activity at 10 uM relative to control.

Test [3] deals with T2, Aurora kinase A (Homo sapiens) (UniProt O14965).
T2 sequence (whole entry): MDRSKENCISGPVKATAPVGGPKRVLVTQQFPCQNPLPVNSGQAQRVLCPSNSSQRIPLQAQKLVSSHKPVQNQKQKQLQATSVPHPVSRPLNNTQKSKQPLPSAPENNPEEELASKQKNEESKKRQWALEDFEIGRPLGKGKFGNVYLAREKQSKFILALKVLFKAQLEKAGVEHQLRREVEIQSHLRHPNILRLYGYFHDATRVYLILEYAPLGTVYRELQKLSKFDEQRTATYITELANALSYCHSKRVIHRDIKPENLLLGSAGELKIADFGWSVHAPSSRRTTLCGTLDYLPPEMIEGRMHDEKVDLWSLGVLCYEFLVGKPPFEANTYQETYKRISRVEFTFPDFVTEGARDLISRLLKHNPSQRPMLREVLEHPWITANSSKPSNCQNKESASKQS
In words: Inhibition of human Aurora-A assessed as residual activity at 1 uM relative to control.

The subject of test [4] is MCF7. As to the kind of experiment: Cell cycle arrest in human MCF7 cells assessed as accumulation at sub-G1 phase at 1 uM after 24 hrs using propidium iodide staining by FACS analysis (reference value: 0.17%). Type of test: functional.
The subject of test [5] is MCF7. In words: Induction of late stage apoptosis in CK2-deficient human MCF7 cells at 0.25 to 4 uM after 24 hrs using propidium iodide/annexin V staining by FACS analysis. Type of test: functional, cell-based. In short, it runs like this:
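MCF7 cells were then treated for 24 h, stained with FITC-annexin V in HEPES pH 7.4 binding buffer with 1.8 mM CaCl2 (15 min, dark, room temperature), then with PI (10 min), and analysed by FACS.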

The target in test [6] is Serine/threonine-protein kinase WNK3 (Homo sapiens) (UniProt Q9BYP7). As to the kind of experiment: Inhibition of human WNK3 assessed as residual activity at 1 uM relative to control.
Test [7] has as its system U-251. In words: Antiproliferative activity against human U251 cells after 3 days by sulforhodamine B assay. It is filed as functional. The conditions noted are these: U-251, 72 h. Background: The SRB assay estimates cell density from bound dye.
Test [8] concerns the target Cyclin-dependent kinase 4/cyclin D1 (Homo sapiens) (UniProt P11802+P24385). In words: Inhibition of CDK4/CycD1 (unknown origin) assessed as residual activity at 10 uM relative to control. It is filed as protein-complex assay.
For test [9], the target named is Cyclin-dependent kinase 1/cyclin B1 (Homo sapiens) (UniProt P06493+P14635). In words: Inhibition of CDK1/CycB1 (unknown origin) assessed as residual activity at 10 uM relative to control. It is filed as protein-complex assay.
Chain of Cyclin-dependent kinase 1/cyclin B1 (Homo sapiens) (P06493 whole entry, looked up): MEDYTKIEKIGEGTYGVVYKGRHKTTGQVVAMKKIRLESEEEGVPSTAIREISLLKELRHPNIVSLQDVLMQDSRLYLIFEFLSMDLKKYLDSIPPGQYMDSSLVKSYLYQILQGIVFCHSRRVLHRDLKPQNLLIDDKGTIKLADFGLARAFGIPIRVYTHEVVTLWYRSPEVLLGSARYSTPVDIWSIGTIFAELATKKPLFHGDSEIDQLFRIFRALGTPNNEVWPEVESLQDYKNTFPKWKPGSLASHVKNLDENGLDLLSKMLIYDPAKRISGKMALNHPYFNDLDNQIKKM
Chain of Cyclin-dependent kinase 1/cyclin B1 (Homo sapiens) (P14635 whole entry, looked up): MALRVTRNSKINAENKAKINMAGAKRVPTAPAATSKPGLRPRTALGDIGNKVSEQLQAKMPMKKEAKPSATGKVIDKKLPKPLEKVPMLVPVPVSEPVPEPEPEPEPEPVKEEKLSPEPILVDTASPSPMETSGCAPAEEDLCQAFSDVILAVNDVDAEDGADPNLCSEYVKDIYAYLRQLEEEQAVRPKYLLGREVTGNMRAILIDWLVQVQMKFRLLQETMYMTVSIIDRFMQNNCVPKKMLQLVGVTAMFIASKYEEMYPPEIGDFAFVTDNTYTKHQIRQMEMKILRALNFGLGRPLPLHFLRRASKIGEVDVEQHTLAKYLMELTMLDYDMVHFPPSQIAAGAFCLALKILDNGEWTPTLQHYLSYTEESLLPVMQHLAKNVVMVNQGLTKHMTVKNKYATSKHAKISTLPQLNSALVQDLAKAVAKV
Test [10] deals with NUAK family SNF1-like kinase 1 (Homo sapiens) (UniProt O60285). In words: Inhibition of human ARK5 assessed as residual activity at 1 uM relative to control.
Test [11] relates to SF-268. As to the kind of experiment: Antiproliferative activity against human SF268 cells after 3 days by sulforhodamine B assay. Type of test: functional. Conditions: SF-268, 72 h. In short, it runs like this:
(§1)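 Tested in the NCI 60 cell line panel. GI50 is the concentration giving 50% inhibition of cell growth, and values are the mean of two series of tests.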

Test [12] concerns the target Serine/threonine-protein kinase TAO1 (Homo sapiens) (UniProt Q7L7X3). In words: Inhibition of human TAO1 assessed as residual activity at 1 uM relative to control.
The target of test [13] is Serine/threonine-protein kinase B-raf (Homo sapiens) (UniProt P15056). As to the kind of experiment: Inhibition of wild type B-RAF (unknown origin) assessed as residual activity at 10 uM relative to control.
Chain of Serine/threonine-protein kinase B-raf (Homo sapiens) (P15056 whole entry): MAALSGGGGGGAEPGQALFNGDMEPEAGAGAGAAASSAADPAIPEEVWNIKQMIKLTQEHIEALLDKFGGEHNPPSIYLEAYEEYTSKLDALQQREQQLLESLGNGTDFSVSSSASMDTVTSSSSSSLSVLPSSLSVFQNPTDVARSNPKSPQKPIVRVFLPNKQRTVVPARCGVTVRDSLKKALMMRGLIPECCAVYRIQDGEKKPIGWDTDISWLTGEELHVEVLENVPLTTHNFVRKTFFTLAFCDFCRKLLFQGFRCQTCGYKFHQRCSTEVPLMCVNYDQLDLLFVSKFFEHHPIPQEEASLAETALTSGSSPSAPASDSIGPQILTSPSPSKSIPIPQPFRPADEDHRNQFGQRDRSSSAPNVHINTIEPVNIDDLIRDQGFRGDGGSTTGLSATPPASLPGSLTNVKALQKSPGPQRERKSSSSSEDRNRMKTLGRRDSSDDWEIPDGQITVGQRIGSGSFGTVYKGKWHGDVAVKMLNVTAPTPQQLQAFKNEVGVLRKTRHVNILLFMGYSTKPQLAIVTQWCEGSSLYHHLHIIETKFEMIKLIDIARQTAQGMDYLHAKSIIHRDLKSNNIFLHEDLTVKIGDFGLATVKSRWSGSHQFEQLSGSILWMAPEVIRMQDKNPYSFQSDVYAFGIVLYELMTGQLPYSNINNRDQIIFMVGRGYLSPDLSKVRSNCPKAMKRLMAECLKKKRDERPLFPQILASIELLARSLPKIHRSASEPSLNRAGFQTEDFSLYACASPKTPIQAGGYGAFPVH
Test [14] addresses Serine/threonine-protein kinase VRK2 (Homo sapiens) (UniProt Q86Y07). As to the kind of experiment: Inhibition of human VRK2 assessed as residual activity at 1 uM relative to control.
Test [15] deals with Hepatocyte growth factor receptor (Homo sapiens) (UniProt P08581). In words: Inhibition of human Met assessed as residual activity at 1 uM relative to control.
Chain of Hepatocyte growth factor receptor (Homo sapiens) (P08581 whole entry): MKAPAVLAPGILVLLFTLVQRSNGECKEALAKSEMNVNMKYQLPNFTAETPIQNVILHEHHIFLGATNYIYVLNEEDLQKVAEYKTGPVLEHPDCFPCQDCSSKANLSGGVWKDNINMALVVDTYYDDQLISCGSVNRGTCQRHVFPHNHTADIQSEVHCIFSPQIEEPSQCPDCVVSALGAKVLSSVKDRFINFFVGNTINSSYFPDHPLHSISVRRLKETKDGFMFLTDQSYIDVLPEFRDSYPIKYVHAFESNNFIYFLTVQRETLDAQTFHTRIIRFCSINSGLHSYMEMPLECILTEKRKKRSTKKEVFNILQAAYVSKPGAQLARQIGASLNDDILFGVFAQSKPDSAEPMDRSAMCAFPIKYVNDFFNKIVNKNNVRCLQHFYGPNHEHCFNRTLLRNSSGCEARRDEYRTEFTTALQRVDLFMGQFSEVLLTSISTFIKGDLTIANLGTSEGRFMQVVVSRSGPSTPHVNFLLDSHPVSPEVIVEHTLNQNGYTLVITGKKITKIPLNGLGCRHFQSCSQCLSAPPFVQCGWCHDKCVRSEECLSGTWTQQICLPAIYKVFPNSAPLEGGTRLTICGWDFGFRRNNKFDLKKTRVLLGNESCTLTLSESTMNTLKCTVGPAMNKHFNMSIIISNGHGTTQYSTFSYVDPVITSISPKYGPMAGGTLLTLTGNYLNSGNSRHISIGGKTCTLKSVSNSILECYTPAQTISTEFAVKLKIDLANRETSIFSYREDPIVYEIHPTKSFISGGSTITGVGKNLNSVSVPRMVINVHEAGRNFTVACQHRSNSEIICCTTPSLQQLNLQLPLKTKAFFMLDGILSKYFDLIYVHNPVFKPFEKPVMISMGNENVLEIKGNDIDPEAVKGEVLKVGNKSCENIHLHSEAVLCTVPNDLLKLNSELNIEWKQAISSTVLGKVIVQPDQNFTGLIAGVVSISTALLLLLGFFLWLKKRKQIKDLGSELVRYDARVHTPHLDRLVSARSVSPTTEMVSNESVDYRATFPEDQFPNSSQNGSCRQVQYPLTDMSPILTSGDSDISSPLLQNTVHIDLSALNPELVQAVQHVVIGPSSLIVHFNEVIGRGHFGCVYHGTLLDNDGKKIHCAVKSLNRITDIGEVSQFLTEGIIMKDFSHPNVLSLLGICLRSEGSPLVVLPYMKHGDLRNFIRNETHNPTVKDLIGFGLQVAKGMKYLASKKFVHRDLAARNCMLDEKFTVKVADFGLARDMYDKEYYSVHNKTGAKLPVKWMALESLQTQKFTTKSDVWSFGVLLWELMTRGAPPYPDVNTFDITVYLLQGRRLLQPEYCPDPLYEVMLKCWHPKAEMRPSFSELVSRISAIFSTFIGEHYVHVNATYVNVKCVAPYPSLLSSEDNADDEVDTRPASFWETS
Test [16] deals with High affinity nerve growth factor receptor (Homo sapiens) (UniProt P04629). As to the kind of experiment: Inhibition of human TrkA assessed as residual activity at 1 uM relative to control.
Chain of High affinity nerve growth factor receptor (Homo sapiens) (P04629 33-796 limits assumed): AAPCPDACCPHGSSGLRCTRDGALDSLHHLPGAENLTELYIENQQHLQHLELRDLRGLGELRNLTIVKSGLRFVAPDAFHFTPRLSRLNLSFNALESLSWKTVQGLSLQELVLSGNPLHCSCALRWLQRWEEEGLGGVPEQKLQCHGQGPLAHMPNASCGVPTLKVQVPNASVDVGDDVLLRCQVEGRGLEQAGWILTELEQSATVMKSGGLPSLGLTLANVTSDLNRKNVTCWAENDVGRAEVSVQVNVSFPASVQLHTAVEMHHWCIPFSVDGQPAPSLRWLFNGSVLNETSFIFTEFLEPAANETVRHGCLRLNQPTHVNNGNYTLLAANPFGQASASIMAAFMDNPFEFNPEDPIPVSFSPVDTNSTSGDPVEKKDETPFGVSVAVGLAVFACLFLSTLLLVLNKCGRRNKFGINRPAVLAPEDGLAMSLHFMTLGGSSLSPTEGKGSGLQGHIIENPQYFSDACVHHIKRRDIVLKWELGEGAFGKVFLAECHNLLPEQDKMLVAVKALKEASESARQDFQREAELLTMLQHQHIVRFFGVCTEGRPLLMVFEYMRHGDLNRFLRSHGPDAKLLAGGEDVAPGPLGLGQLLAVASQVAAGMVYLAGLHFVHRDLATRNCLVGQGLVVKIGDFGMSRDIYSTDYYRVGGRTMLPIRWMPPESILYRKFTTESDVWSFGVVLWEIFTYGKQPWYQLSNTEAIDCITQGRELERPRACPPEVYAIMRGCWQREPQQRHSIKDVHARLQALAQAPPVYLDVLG
Test [17] deals with Dual specificity mitogen-activated protein kinase kinase 1 (Homo sapiens) (UniProt Q02750). In words: Inhibition of human MEK1 assessed as residual activity at 1 uM relative to control.
Chain of Dual specificity mitogen-activated protein kinase kinase 1 (Homo sapiens) (Q02750 whole entry): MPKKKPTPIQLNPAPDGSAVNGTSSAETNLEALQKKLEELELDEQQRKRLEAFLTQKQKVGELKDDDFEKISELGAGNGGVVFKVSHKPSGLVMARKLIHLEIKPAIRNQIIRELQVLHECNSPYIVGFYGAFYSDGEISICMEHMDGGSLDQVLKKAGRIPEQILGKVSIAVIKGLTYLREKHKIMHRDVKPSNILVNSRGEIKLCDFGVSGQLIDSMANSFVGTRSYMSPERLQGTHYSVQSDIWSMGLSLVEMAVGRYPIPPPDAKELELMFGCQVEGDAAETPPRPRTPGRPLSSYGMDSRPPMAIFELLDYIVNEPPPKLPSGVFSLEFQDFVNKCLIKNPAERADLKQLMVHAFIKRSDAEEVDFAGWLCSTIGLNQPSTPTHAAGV
Test [18] concerns HOP-62. As to the kind of experiment: Antiproliferative activity against human HOP62 cells after 3 days by sulforhodamine B assay. The conditions noted are these: HOP-62, 72 h. It is filed as functional. In short, it runs like this: as §1

Chain of Serine/threonine-protein kinase pim-1 (Homo sapiens) (P11309 whole entry, looked up): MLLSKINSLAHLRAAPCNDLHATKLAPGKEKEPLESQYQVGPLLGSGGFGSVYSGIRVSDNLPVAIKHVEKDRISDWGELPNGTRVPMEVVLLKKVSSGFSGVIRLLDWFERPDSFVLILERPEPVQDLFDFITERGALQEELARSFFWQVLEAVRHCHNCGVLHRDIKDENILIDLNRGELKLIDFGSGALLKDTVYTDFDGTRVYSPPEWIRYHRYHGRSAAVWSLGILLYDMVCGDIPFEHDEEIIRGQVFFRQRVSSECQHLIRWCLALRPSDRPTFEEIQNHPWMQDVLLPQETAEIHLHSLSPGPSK
Chain of Serine/threonine-protein kinase VRK2 (Homo sapiens) (Q86Y07 whole entry): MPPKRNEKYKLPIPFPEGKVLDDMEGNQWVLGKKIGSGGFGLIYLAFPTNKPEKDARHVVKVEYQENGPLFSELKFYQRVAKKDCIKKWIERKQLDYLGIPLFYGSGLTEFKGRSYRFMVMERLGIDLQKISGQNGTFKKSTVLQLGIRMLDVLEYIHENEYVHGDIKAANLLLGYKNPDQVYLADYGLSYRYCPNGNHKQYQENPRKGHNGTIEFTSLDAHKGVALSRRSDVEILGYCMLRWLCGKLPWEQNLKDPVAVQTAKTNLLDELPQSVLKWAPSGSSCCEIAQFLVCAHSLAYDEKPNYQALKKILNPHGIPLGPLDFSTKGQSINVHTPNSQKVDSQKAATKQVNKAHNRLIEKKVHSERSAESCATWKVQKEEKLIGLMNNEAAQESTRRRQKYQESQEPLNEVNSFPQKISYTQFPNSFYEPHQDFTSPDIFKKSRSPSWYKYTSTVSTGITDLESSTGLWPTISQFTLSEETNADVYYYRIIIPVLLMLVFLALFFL

What is called GI50 is the concentration giving 50% growth inhibition. A high value points to lower sensitivity of the cells. Regarding `O=C1Nc2ncccc2/C1=C1/Nc2ncccc2C1=O`, the Activity in test [1] stood at 108%; in test [2], 99%; in test [3], 60%; in test [4] it was 0.16%; in [6], 106%; in test [8], 88%. Also, the Activity in [9] came out at 89%; in test [10] it was 81%; in test [12] it was 98%; in test [13], 94%; in [14], 110%; in [15] it was 77%. The Activity in test [16] was determined as 127%; in [17], 96%. Besides, the outcome in [5] was inactive. For the same compound, the figures for the GI50 in [7], in test [11] and in test [18] were 1.1 µM, 1.62 µM and 1.37 µM, respectively.
